Results reported in ChEMBL document CHEMBL4622841, “Structural modifications of indolinones bearing a pyrrole moiety and discovery of a multi-kinase inhibitor with potent antitumor activity” (Bioorg Med Chem, 2020).
Activity calls are given as the source filed them. The rule behind the calls is not given here.

Assays:
MKN-74 [1] = assay: Induction of apoptosis in human MKN74 cells assessed as necrotic cells at 0.3 uM incubated for 72 hrs by Annexin-V-FITC/propidium iodide staining-based flow cytometric analysis (reference value: 6.29%); assay type: functional
MKN-74 [2] = assay: Induction of apoptosis in human MKN74 cells assessed as viable cells at 0.3 uM incubated for 72 hrs by Annexin-V-FITC/propidium iodide staining-based flow cytometric analysis (reference value: 76.84%); assay type: functional; conditions: MKN-74, 72 h, read-out: Activity
[3] = target: Fibroblast growth factor receptor 1 (Homo sapiens, UniProt P11362); assay: Inhibition of N-terminal GST fused human recombinant FGFR1 cytoplasmic domain (398 to 822 (end) residues) expressed in baculovirus expression system using FAM-labeled peptide and ATP as substrate preincubated for 10 mins followed by substrate addition measured after 1 hr by mobility shift assay
[4] = target: Proto-oncogene tyrosine-protein kinase Src (Homo sapiens, UniProt P12931); assay: Inhibition of SRC (unknown origin) using FAM-labeled peptide and ATP as substrate preincubated for 10 mins followed by substrate addition measured after 1 hr by mobility shift assay
[5] = target: Cyclin-dependent kinase 2 (Homo sapiens, UniProt P24941); assay: Inhibition of CDK2 (unknown origin) at 1 uM using FAM-labeled peptide and ATP as substrate preincubated for 10 mins followed by substrate addition measured after 1 hr by mobility shift assay
[6] = target: Cyclin-dependent kinase 4 (Homo sapiens, UniProt P11802); assay: Inhibition of CDK4 (unknown origin) at 1 uM using FAM-labeled peptide and ATP as substrate preincubated for 10 mins followed by substrate addition measured after 1 hr by mobility shift assay
[7] = target: T1, Serine/threonine-protein kinase Chk1 (Homo sapiens) (UniProt O14757); assay: Inhibition of CHK (unknown origin) at 1 uM using FAM-labeled peptide and ATP as substrate preincubated for 10 mins followed by substrate addition measured after 1 hr by mobility shift assay
T1 sequence (whole entry): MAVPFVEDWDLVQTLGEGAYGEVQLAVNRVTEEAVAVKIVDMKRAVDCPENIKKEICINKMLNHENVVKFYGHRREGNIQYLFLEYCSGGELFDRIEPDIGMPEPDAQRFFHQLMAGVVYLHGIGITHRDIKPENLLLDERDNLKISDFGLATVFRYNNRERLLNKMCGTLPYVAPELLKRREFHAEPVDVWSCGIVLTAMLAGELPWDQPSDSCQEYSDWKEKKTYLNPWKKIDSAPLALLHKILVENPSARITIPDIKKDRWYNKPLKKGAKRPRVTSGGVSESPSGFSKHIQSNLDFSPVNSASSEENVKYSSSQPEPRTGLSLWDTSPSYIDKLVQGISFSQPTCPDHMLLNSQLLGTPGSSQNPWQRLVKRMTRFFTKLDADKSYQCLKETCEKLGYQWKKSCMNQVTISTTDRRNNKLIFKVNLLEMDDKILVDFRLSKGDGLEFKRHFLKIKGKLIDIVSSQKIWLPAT

HT-29 [8] = assay: Inhibition of receptor tyrosine kinase in human HT-29 cells assessed as reduction in AKT phosphorylation at Ser473 residue after 24 hrs by Western blotting analysis; assay type: cell-based
Outline: (§1)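 Cells cultured overnight, then treated with compound at different concentrations for 24 h. About 1×10⁶ cells harvested and immunoblotted for p-AKT (Ser473), AKT, p-ERK (Thr202/Tyr204), ERK, with GAPDH as loading control. Detection by chemiluminescence and gel imaging. Blots shown are representative of several experiments.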

HepG2 [9] = assay: Inhibition of receptor tyrosine kinase in human HepG2 cells assessed as reduction in ERK phosphorylation at Thr202/Tyr204 residues at 3 uM after 24 hrs by Western blotting analysis; assay type: cell-based; outline: as §1
MKN-74 [10] = assay: Induction of apoptosis in human MKN74 cells incubated for 72 hrs by Annexin-V-FITC/propidium iodide staining-based flow cytometric analysis; assay type: functional, cell-based
HEK-293T = assay: Induction of apoptosis in human HEK293T cells by Annexin-V-FITC/propidium iodide staining-based flow cytometric analysis; assay type: cell-based
HT-29 [11] = assay: Induction of apoptosis in human HT-29 cells assessed as late apoptotic cells at 0.3 uM incubated for 72 hrs by Annexin-V-FITC/propidium iodide staining-based flow cytometric analysis (reference value: 6.12%); assay type: functional
HT-29 [12] = assay: Induction of apoptosis in human HT-29 cells assessed as early apoptotic cells at 1 uM incubated for 72 hrs by Annexin-V-FITC/propidium iodide staining-based flow cytometric analysis (reference value: 3.18%); assay type: functional
HT-29 [13] = assay: Induction of apoptosis in human HT-29 cells assessed as early apoptotic cells at 3 uM incubated for 72 hrs by Annexin-V-FITC/propidium iodide staining-based flow cytometric analysis (reference value: 3.18%); assay type: functional
MKN-74 [14] = assay: Induction of apoptosis in human MKN74 cells assessed as early apoptotic cells at 1 uM incubated for 72 hrs by Annexin-V-FITC/propidium iodide staining-based flow cytometric analysis (reference value: 1.98%); assay type: functional
HepG2 [15] = assay: Induction of apoptosis in human HepG2 cells assessed as early apoptotic cells at 0.3 uM incubated for 72 hrs by Annexin-V-FITC/propidium iodide staining-based flow cytometric analysis (reference value: 1.08%); assay type: functional
HepG2 [16] = assay: Induction of apoptosis in human HepG2 cells assessed as late apoptotic cells at 1 uM incubated for 72 hrs by Annexin-V-FITC/propidium iodide staining-based flow cytometric analysis (reference value: 2.89%); assay type: functional
HepG2 [17] = assay: Induction of apoptosis in human HepG2 cells assessed as early apoptotic cells at 3 uM incubated for 72 hrs by Annexin-V-FITC/propidium iodide staining-based flow cytometric analysis (reference value: 1.08%); assay type: functional
HUVEC [18] = assay: Induction of apoptosis in human HUVEC cells assessed as early apoptotic cells at 1 uM incubated for 48 hrs by Annexin-V-FITC/propidium iodide staining-based flow cytometric analysis (reference value: 3.63%); assay type: functional
HUVEC [19] = assay: Induction of apoptosis in human HUVEC cells assessed as late apoptotic cells at 1 uM incubated for 48 hrs by Annexin-V-FITC/propidium iodide staining-based flow cytometric analysis (reference value: 3.48%); assay type: functional
HUVEC [20] = assay: Induction of apoptosis in human HUVEC cells assessed as early apoptotic cells at 3 uM incubated for 48 hrs by Annexin-V-FITC/propidium iodide staining-based flow cytometric analysis (reference value: 3.63%); assay type: functional
HUVEC [21] = assay: Induction of apoptosis in human HUVEC cells assessed as late apoptotic cells at 3 uM incubated for 48 hrs by Annexin-V-FITC/propidium iodide staining-based flow cytometric analysis (reference value: 3.48%); assay type: functional
[22] = Intrinsic clearance in mouse liver microsomes; assay type: ADME, Microsome; conditions: read-out: CLH
HT-29 [23] = assay: Antitumor activity against human HT-29 cells xenografted in nu/nu mouse assessed as tumour growth inhibition at 100 mg/kg, po qd for 18 days and measured twice per week by vernier caliper method; assay type: functional; conditions: HT-29, po, 432 h, read-out: TGI
MKN-74 [24] = assay: Induction of apoptosis in human MKN74 cells assessed as viable cells at 3 uM incubated for 72 hrs by Annexin-V-FITC/propidium iodide staining-based flow cytometric analysis (reference value: 76.84%); assay type: functional; conditions: MKN-74, 72 h, read-out: Activity

Proto-oncogene tyrosine-protein kinase Src, sequence (P12931 2-536 limits assumed): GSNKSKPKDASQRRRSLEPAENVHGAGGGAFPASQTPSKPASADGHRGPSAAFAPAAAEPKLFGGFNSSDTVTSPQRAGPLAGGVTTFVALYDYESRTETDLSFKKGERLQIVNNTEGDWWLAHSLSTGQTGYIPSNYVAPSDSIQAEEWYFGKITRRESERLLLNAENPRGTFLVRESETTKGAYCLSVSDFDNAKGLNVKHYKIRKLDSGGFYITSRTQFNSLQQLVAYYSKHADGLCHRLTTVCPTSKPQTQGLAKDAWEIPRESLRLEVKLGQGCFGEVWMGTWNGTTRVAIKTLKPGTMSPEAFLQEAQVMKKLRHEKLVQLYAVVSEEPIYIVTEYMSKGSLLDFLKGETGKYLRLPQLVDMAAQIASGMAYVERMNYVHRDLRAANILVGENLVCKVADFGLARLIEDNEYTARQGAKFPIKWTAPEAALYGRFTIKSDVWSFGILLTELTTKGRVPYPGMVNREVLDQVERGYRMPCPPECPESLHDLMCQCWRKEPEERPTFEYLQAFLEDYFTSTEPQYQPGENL
Cyclin-dependent kinase 4, sequence (P11802 whole entry): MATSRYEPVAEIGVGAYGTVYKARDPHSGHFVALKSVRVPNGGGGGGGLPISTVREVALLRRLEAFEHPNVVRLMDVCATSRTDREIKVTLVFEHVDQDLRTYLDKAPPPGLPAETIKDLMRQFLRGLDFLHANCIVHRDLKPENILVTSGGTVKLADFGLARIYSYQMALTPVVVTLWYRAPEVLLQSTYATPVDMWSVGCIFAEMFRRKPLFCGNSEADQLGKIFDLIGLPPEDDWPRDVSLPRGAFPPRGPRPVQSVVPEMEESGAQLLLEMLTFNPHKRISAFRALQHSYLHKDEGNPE
Fibroblast growth factor receptor 1, sequence (P11362 whole entry, the tested form may be a part): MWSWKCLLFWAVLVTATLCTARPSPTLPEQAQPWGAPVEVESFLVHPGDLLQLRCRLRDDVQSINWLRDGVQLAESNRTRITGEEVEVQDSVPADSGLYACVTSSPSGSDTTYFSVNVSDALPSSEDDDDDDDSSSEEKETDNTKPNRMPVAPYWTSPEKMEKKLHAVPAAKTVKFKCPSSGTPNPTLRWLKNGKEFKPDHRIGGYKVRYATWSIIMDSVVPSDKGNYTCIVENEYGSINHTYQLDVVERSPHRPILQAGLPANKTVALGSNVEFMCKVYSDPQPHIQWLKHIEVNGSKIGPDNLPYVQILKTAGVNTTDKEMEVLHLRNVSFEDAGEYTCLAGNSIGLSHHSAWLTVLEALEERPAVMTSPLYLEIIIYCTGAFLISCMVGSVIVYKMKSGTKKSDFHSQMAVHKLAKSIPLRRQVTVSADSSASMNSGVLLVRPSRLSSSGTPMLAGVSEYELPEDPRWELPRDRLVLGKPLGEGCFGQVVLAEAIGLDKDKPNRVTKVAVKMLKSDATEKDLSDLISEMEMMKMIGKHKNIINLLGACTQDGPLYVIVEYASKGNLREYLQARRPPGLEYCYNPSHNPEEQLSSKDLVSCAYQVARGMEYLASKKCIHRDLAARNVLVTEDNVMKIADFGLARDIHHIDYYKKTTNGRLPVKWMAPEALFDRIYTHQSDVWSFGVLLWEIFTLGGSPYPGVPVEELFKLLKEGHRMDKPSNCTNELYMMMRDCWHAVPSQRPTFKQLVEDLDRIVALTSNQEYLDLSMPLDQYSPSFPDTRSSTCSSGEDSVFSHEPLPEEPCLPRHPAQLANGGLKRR

With `COC(=O)c1ccc2c(c1)NC(=O)/C2=C(\Nc1ccc(-n2c(C)ccc2CN2CCN(C)CC2)cc1)c1ccccc1` as the compound, how does the Activity (MKN-74 [1]) read?
Its Activity is 6.48%.

And the viability at 0.3 µM (MKN-74 [2])?
Its viability at 0.3 µM is 73.5%.

And the IC50 [3]?
The IC50 was 23 nM.

And the IC50 [4]?
Its IC50 is 178 nM.

And the inhibition [5]?
The inhibition was “inactive”.

And the inhibition [6]?
Its inhibition is “inactive”.

What about the inhibition [7] of the same compound?
The inhibition was “inactive”.

And the inhibition (HT-29 [8])?
The inhibition was “Dose-dependent effect”.

What about the inhibition (HepG2 [9]) of the same compound?
The inhibition was “Active”.

And the Activity (MKN-74 [10])?
The Activity was “Dose-dependent effect”.

What about the Activity (HEK-293T) of the same compound?
The Activity was “Non-Toxic”.

And the Activity (HT-29 [11])?
The Activity was 11.99%.

What about the Activity (HT-29 [12]) of the same compound?
Its Activity is 1.52%.

And the Activity (HT-29 [13])?
The Activity was 0.54%.

And the Activity (MKN-74 [14])?
The Activity was 5.73%.

What about the Activity (HepG2 [15]) of the same compound?
Its Activity is 1.81%.

What about the Activity (HepG2 [16]) of the same compound?
Its Activity is 61.54%.

What about the Activity (HepG2 [17]) of the same compound?
Its Activity is 16.52%.

And the Activity (HUVEC [18])?
Its Activity is 3.58%.

And the Activity (HUVEC [19])?
Its Activity is 3.09%.

And the Activity (HUVEC [20])?
Its Activity is 55.63%.

And the Activity (HUVEC [21])?
The Activity was 9.06%.

And the CLint scaled [22]?
The CLint scaled was 436 mL/min/kg.

And the inhibition in vivo at 100 mg/kg (HT-29 [23])?
The inhibition in vivo at 100 mg/kg was 13.4%.

What about the viability at 3 µM (MKN-74 [24]) of the same compound?
Its viability at 3 µM is 8.53%.
